Test results taken from ChEMBL document CHEMBL1806414, “Synthesis and anticonvulsant activity of 7-phenyl-6,7-dihydro-[1,2,4]triazolo[1,5-a]pyrimidin-5(4H)-ones and their derivatives” (Eur J Med Chem, 2011).
Calls of active or inactive are those of the source. No cut-off for these calls is given here.

Legend:
[1] = system: Mus musculus; assay: Anticonvulsant activity in Kunming mouse assessed as protection against maximal electric shock-induced seizures at 100 mg/kg, ip measured after 4 hrs; assay type: functional, organism-based; set-up: dose 100 mg/kg
Method in brief: (§1)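 KunMing mice (18–22 g), compounds dissolved in DMSO, given i.p. at 30, 100 and 300 mg/kg, three mice per dose. Current applied through corneal electrodes for 0.2 s at 0.5 h and 4 h after dosing. Protection is abolition of tonic hind-leg extension, scored as protected/tested.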

[2] = system: Mus musculus; assay: Anticonvulsant activity in Kunming mouse assessed as inhibition of isoniazid-induced clonic seizures at 50 mg/kg, ip after 1 hrs; assay type: functional; set-up: scale not given: the % may be the effect or the level left; details: route intraperitoneal
[3] = system: Mus musculus; assay: Anticonvulsant activity in Kunming mouse assessed as protection against maximal electric shock-induced seizures at 300 mg/kg, ip measured after 4 hrs; assay type: functional, organism-based; set-up: dose 300 mg/kg; method in brief: as §1
[4] = system: Mus musculus; assay: Anticonvulsant activity in Kunming mouse assessed as protection against maximal electric shock-induced seizures at 100 mg/kg, ip measured after 0.5 hrs; assay type: functional, organism-based; set-up: dose 100 mg/kg; method in brief: as §1
[5] = system: Mus musculus; assay: Anticonvulsant activity in Kunming mouse assessed as inhibition of thiosemicarbazide-induced tonic seizures at 30 mg/kg, ip after 2.5 hrs; assay type: functional; set-up: scale not given: the % may be the effect or the level left; details: route intraperitoneal
Method in brief: (§2)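 Thiosemicarbazide, 50 mg/kg i.p., was given 0.5 h after compound or DMSO to KunMing mice, 10 per group. Mice were caged individually and observed for 2.5 h for clonic and tonic seizures and deaths.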

[6] = system: Mus musculus; assay: Neurotoxicity in Kunming mouse at 100 mg/kg, ip after 4 hrs; assay type: toxicity, organism-based; set-up: dose 100 mg/kg, route intraperitoneal; details: in vivo
Method in brief: (§3)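 Rotarod neurotoxicity in KunMing mice (18–22 g) trained on a 3.2 cm diameter rod at 10 rpm. Compounds in DMSO were given i.p. at 30, 100 and 300 mg/kg, three mice per dose, and tested at 0.5 h and 4 h after dosing.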

[7] = system: Mus musculus; assay: Anticonvulsant activity in Kunming mouse assessed as inhibition of thiosemicarbazide-induced clonic seizures at 30 mg/kg, ip after 2.5 hrs; assay type: functional; set-up: scale not given: the % may be the effect or the level left; details: route intraperitoneal; method in brief: as §2
[8] = system: Mus musculus; assay: Anticonvulsant activity in Kunming mouse assessed as inhibition of bicuculline-induced death at 30 mg/kg, ip after 0.5 hrs; assay type: functional; set-up: scale not given: the % may be the effect or the level left; details: route intraperitoneal
Method in brief: (§4)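 Kunming mice (18–22 g, 10/group) received test compound i.p. in DMSO; 0.5 h later bicuculline, 5.4 mg/kg, was given s.c. within 15–45 min of preparation. Mice were isolated and observed for at least 0.5 h for clonic seizures, tonic seizures and lethality.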

[9] = species: Mus musculus; assay: Protective index, ratio of TD50 for neurotoxicity in Kunming mouse to ED50 for inhibition of MES-induced seizures in Kunming mouse; assay type: functional
[10] = system: Mus musculus; assay: Anticonvulsant activity in Kunming mouse assessed as inhibition of 3-mercaptopropionic acid-induced clonic seizures at 30 mg/kg, ip after 0.5 hrs; assay type: functional; set-up: scale not given: the % may be the effect or the level left; details: route intraperitoneal
Method in brief: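 3-Mercaptopropionic acid, 60 mg/kg in saline, was injected s.c. 0.5 h after i.p. compound or DMSO in KunMing mice, 10 per group. Clonic and tonic seizures and deaths were scored.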

[11] = system: Mus musculus; assay: Anticonvulsant activity against maximal electric shock-induced seizures in ip dosed Kunming mouse assessed as median effective dose; assay type: functional
Method in brief: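 Phase-II MES test in KunMing mice (18–22 g), DMSO vehicle, corneal electrode stimulus 0.2 s. Groups of 10 mice got a range of i.p. doses until at least three points fell within 10–90% seizure protection, giving the median effective dose. Endpoint is abolition of tonic hind-leg extension.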

[12] = system: Mus musculus; assay: Anticonvulsant activity in Kunming mouse assessed as protection against maximal electric shock-induced seizures at 30 mg/kg, ip measured after 4 hrs; assay type: functional, organism-based; set-up: dose 30 mg/kg; method in brief: as §1
[13] = system: Mus musculus; assay: Anticonvulsant activity in Kunming mouse assessed as inhibition of subcutaneous pentylenetetrazol-induced tonic seizures at 50 mg/kg, ip after 0.5 hrs; assay type: functional; set-up: scale not given: the % may be the effect or the level left
[14] = system: Mus musculus; assay: Anticonvulsant activity in Kunming mouse assessed as inhibition of 3-mercaptopropionic acid-induced tonic seizures at 30 mg/kg, ip after 0.5 hrs; assay type: functional; set-up: scale not given: the % may be the effect or the level left; details: route intraperitoneal
Method in brief: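 Kunming mice (18–22 g, 10/group) received test compound i.p. in DMSO; 0.5 h later 3-mercaptopropionic acid, 60 mg/kg in saline, was given s.c. Mice were scored for clonic seizures, tonic seizures (hind-leg extension) and deaths.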

[15] = system: Mus musculus; assay: Anticonvulsant activity in Kunming mouse assessed as inhibition of bicuculline-induced clonic seizures at 30 mg/kg, ip after 0.5 hrs; assay type: functional; set-up: scale not given: the % may be the effect or the level left; details: route intraperitoneal
Method in brief: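 Bicuculline, 5.4 mg/kg s.c. and used within 15–45 min of preparation, was given 0.5 h after i.p. compound or DMSO to KunMing mice, 10 per group. Mice were isolated and observed for at least 0.5 h for clonic seizures, tonic seizures and lethality.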

[16] = system: Mus musculus; assay: Neurotoxicity in Kunming mouse at 100 mg/kg, ip after 0.5 hrs; assay type: toxicity, organism-based; set-up: dose 100 mg/kg, route intraperitoneal; details: in vivo; method in brief: as §3
[17] = system: Mus musculus; assay: Anticonvulsant activity in Kunming mouse assessed as protection against maximal electric shock-induced seizures at 300 mg/kg, ip measured after 0.5 hrs; assay type: functional, organism-based; set-up: dose 300 mg/kg; method in brief: as §1
[18] = system: Mus musculus; assay: Anticonvulsant activity in Kunming mouse assessed as inhibition of bicuculline-induced tonic seizures at 30 mg/kg, ip after 0.5 hrs; assay type: functional; set-up: scale not given: the % may be the effect or the level left; details: route intraperitoneal; method in brief: as §4
[19] = system: Mus musculus; assay: Anticonvulsant activity in Kunming mouse assessed as inhibition of isoniazid-induced tonic seizures at 50 mg/kg, ip after 1 hrs; assay type: functional; set-up: scale not given: the % may be the effect or the level left; details: route intraperitoneal
Method in brief: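 Isoniazid given at 250 mg/kg, a dose convulsing all controls, to KunMing mice pretreated i.p. with compound or DMSO. Mice were caged individually and observed for 1 h, counting clonic seizures, tonic seizures and deaths.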

[20] = system: Mus musculus; assay: Neurotoxicity in Kunming mouse at 300 mg/kg, ip after 4 hrs; assay type: toxicity, organism-based; set-up: dose 300 mg/kg, route intraperitoneal; details: in vivo; method in brief: as §3
[21] = system: Mus musculus; assay: Anticonvulsant activity in Kunming mouse assessed as inhibition of isoniazid-induced death at 50 mg/kg, ip after 1 hrs; assay type: functional; set-up: scale not given: the % may be the effect or the level left; details: route intraperitoneal
[22] = system: Mus musculus; assay: Anticonvulsant activity in Kunming mouse assessed as inhibition of subcutaneous pentylenetetrazol-induced clonic seizures at 50 mg/kg, ip after 0.5 hrs; assay type: functional; set-up: scale not given: the % may be the effect or the level left
Method in brief: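 Compound or vehicle (DMSO) given i.p. to KunMing mice, 10 per group, before the pentylenetetrazol challenge. Mice were held in individual cages and observed for 0.5 h. Clonic seizures, tonic seizures (hind-leg extension) and deaths were counted.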

[23] = system: Mus musculus; assay: Anticonvulsant activity in Kunming mouse assessed as protection against maximal electric shock-induced seizures at 30 mg/kg, ip measured after 0.5 hrs; assay type: functional, organism-based; set-up: dose 30 mg/kg; method in brief: as §1
[24] = system: Mus musculus; assay: Neurotoxicity in Kunming mouse at 300 mg/kg, ip after 0.5 hrs; assay type: toxicity, organism-based; set-up: dose 300 mg/kg, route intraperitoneal; details: in vivo; method in brief: as §3
[25] = Neurotoxicity in ip dosed Kunming mouse by rotarod test; assay type: toxicity, organism-based; details: in vivo
Method in brief: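 Phase-II rotarod test in KunMing mice trained on a 3.2 cm rod at 10 rpm, DMSO vehicle. Groups of 10 mice got graded i.p. doses until at least three points fell within 10–90% minimal neurotoxicity, giving the median toxic dose.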

Row | SMILES | Activity [1] | Activity [2] [%] | Activity [3] | Activity [4] | Activity [5] [%] | Activity [6] | Activity [7] [%] | Activity [8] [%] | Ratio TD50/ED50 [9] | Activity [10] [%] | ED50 [11] [mg/kg] | Activity [12] | Activity [13] [%] | Activity [14] [%] | Activity [16] | Activity [17] | Activity [20] | Activity [23] | Activity [24] | TD50 [25] [mg/kg] | further results
1 | O=C1CC(c2ccccc2Br)n2ncnc2N1 (stereo unspecified) | inactive | 100 | inactive | Active | 0 | Non-toxic | 100 | 50 | 34.8 | 100 | 19.7 | inactive | 0 | 0 | Non-toxic | Active | Non-toxic | Active | Non-toxic | 685 | Activity [15]: 100%; Activity [18]: 10%; Activity [19]: 0%; Activity [21]: 30%; Activity [22]: 0%
2 | NC(=O)N1c2ccccc2C=Cc2ccccc21 [CARBAMAZEPINE] |  | 50 |  |  | 0 |  | 100 | 20 | 6.4 | 100 | 11.8 |  | 0 | 0 |  |  |  |  |  |  | Activity [15]: 100%; Activity [18]: 0%; Activity [19]: 0%; Activity [22]: 100%
3 | O=C1CC(c2cccc(Br)c2)n2ncnc2N1 (stereo unspecified) | inactive |  | inactive | Active |  | Non-toxic |  |  | 7 |  | 84.9 | inactive |  |  | Non-toxic | Active | Non-toxic | inactive | Non-toxic | 592 | 
4 | O=C1CC(c2ccccc2Cl)n2nccc2N1 (stereo unspecified) | inactive |  | inactive | Active |  | Non-toxic |  |  | 1.5 |  | 63.4 | inactive |  |  |  | Active | Non-toxic | inactive | Toxic | 94.7 | 
5 | O=C1CC(c2ccccc2)n2ccnc2N1 (stereo unspecified) | inactive |  | inactive | Active |  | Non-toxic |  |  | 6.7 |  | 68.2 | inactive |  |  | Non-toxic | Active | Non-toxic | inactive | Non-toxic | 458 | 
